Measurements published in ChEMBL document CHEMBL4699501, “Dihydrodibenzothiepine: Promising hydrophobic pharmacophore in the influenza cap-dependent endonuclease inhibitor” (Bioorg Med Chem Lett, 2020).
Active and inactive are the calls of the source. The calls are words filed in the database; no cut-off is given here.

Columns and labels:
[1] = Inhibition of Influenza virus Cap-dependent endonuclease; parameters: species or system Influenza A virus
Influenza A virus [2] = experiment: Antiviral activity against Influenza A virus (A/WSN/1933(H1N1)) infected in […] MDBK cells assessed as cell protection incubated for 72 hrs; assay type: functional, organism-based
In short: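 Madin-Darby bovine kidney cells were infected with A/WSN/33 at 50 TCID50/well and incubated with compound at 37 °C in a CO2 incubator for 72 hr.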

[3] = Metabolic stability in rat liver microsomes assessed as compound remaining at 2 uM incubated for 30 mins; assay type: ADME, Microsome; conditions: read-out: Stabilty
In short: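 Compound at 2 μM was incubated with rat liver microsomes at 37 °C for 30 min. The read-out is % of compound remaining.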

[4] = Clearance in iv dosed rat by LC/MS/MS analysis; assay type: ADME, organism-based; conditions: in vivo
In short: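 Rats received a single intravenous dose, and plasma levels were quantified by LC/MS/MS to derive clearance. Values are the mean of duplicate experiments.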

[5] = Fraction unbound in rat serum; assay type: ADME, cell-free
In short: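 Free fraction was measured in the presence of rat serum. Values are the mean of duplicate experiments.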

Influenza A virus [6] = experiment: Antiviral activity against Influenza A virus (A/WSN/1933(H1N1)) infected in mouse assessed as reduction in viral titer in lung by measuring reduction in virus infectivity in MDCK cells at 0.4 to 10 mg/kg, po administered after 5 days of infection and measured after 24 hrs; assay type: functional, organism-based; conditions: dose mg/kg 0.4-10, time […]
In short: (§1)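 Mice were inoculated with A/WSN/33 at 100 TCID50/mouse. Oral dosing was twice daily (BID), starting 5 days after infection. Lung virus titer (log TCID50/mL) was determined on MDCK cells 24 h after the first dose.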

Influenza A virus [7] = experiment: Antiviral activity against Influenza A virus (A/WSN/1933(H1N1)) infected in mouse assessed as reduction in viral titer in lung by measuring reduction in virus infectivity in MDCK cells at 5 mg/kg, po administered after 5 days of infection and measured after 24 hrs; assay type: functional, organism-based; in short: as §1

C[C@@H](N1CN([C@@H]2c3ccccc3SCc3c2ccc(F)c3F)n2ccc(=O)c(O)c2C1=O)C(F)(F)F
IC50 [1]: 5.57 nM | EC50 (Influenza A virus [2]): 4.28 nM | remaining at 0.5 h, 2 µM [3]: 81.1% | clearance [4]: 11 mL/min/kg | fraction unbound [5]: 0.00411 | Activity (Influenza A virus [6]): Active

CC(C)N1CN(C(c2ccccc2)c2ccccc2)n2ccc(=O)c(O)c2C1=O
IC50 [1]: 286 nM | EC50 (Influenza A virus [2]): 81.6 nM

CCOC(=O)C1=C[C@@H](OC(CC)CC)[C@H](NC(C)=O)[C@@H](N)C1
Activity (Influenza A virus [7]): Active

C[C@@H](N1CN([C@H]2c3ccc(F)cc3CSc3ccccc32)n2ccc(=O)c(O)c2C1=O)C(F)(F)F
IC50 [1]: 12.3 nM | EC50 (Influenza A virus [2]): 3.54 nM | remaining at 0.5 h, 2 µM [3]: 95.3% | clearance [4]: 11.6 mL/min/kg | fraction unbound [5]: 0.00383

CC(C)N1CN(C2c3ccccc3COc3ccccc32)n2ccc(=O)c(O)c2C1=O (centres undefined)
EC50 (Influenza A virus [2]): 71 nM

C[C@@H](N1CN([C@H]2c3ccccc3CSc3cccc(Cl)c32)n2ccc(=O)c(O)c2C1=O)C(F)(F)F
IC50 [1]: 76.2 nM | EC50 (Influenza A virus [2]): 18.8 nM | remaining at 0.5 h, 2 µM [3]: 85.4% | clearance [4]: 10.2 mL/min/kg | fraction unbound [5]: 0.00589

C[C@H](N1CN([C@@H]2c3ccccc3CSc3ccccc32)n2ccc(=O)c(O)c2C1=O)C(F)(F)F
EC50 (Influenza A virus [2]): 21.7 nM

CC(CN(C)C)N1CN(C2c3ccccc3CSc3ccccc32)n2ccc(=O)c(O)c2C1=O (centres undefined)
EC50 (Influenza A virus [2]): 84.1 nM | remaining at 0.5 h, 2 µM [3]: 76.4% | clearance [4]: 98.7 mL/min/kg

O=C1c2c(O)c(=O)ccn2N(C2c3ccccc3CSc3ccccc32)CN1C1CC1 (centres undefined)
IC50 [1]: 35 nM | EC50 (Influenza A virus [2]): 13.7 nM | remaining at 0.5 h, 2 µM [3]: 73.7% | clearance [4]: 46 mL/min/kg | fraction unbound [5]: 0.0783

[2H]C([2H])([2H])C([2H])(N1CN(C2c3ccccc3CSc3ccccc32)n2ccc(=O)c(O)c2C1=O)C([2H])([2H])[2H] (centres undefined)
IC50 [1]: 43.4 nM | EC50 (Influenza A virus [2]): 11.7 nM | remaining at 0.5 h, 2 µM [3]: 74.4% | clearance [4]: 39.1 mL/min/kg | fraction unbound [5]: 0.0601

C[C@@H](N1CN([C@H]2c3ccccc3CSc3cc(F)ccc32)n2ccc(=O)c(O)c2C1=O)C(F)(F)F
EC50 (Influenza A virus [2]): 14.3 nM | remaining at 0.5 h, 2 µM [3]: 93.9% | clearance [4]: 13.4 mL/min/kg | fraction unbound [5]: 0.00807

C[C@@H](N1CN([C@H]2c3ccccc3CSc3ccccc32)n2ccc(=O)c(O)c2C1=O)C(F)(F)F
EC50 (Influenza A virus [2]): 4.69 nM | remaining at 0.5 h, 2 µM [3]: 98.1% | clearance [4]: 15.8 mL/min/kg | fraction unbound [5]: 0.0103

COc1cccc(C(c2cccc(OC)c2)N2CN(C(C)C)C(=O)c3c(O)c(=O)ccn32)c1
IC50 [1]: 1310 nM | EC50 (Influenza A virus [2]): 589 nM

C[C@H](N1CN([C@H]2c3ccccc3CSc3ccccc32)n2ccc(=O)c(O)c2C1=O)C(F)(F)F
EC50 (Influenza A virus [2]): 18.6 nM | remaining at 0.5 h, 2 µM [3]: 79.8%

CC(C)N1CN(C(c2cccc(Cl)c2)c2cccc(Cl)c2)n2ccc(=O)c(O)c2C1=O
IC50 [1]: 230 nM | EC50 (Influenza A virus [2]): 65.8 nM

C[C@@H](N1CN([C@H]2c3ccccc3CSc3cc(Cl)ccc32)n2ccc(=O)c(O)c2C1=O)C(F)(F)F
IC50 [1]: 62.1 nM | EC50 (Influenza A virus [2]): 21.2 nM | remaining at 0.5 h, 2 µM [3]: 101% | clearance [4]: 12.2 mL/min/kg | fraction unbound [5]: 0.00303

C[C@@H](N1CN([C@@H]2c3ccccc3CSc3ccccc32)n2ccc(=O)c(O)c2C1=O)C(F)(F)F
EC50 (Influenza A virus [2]): 131 nM

C[C@@H](N1CN([C@H]2c3ccc(Cl)cc3CSc3ccccc32)n2ccc(=O)c(O)c2C1=O)C(F)(F)F
IC50 [1]: 6.99 nM | EC50 (Influenza A virus [2]): 10.5 nM | remaining at 0.5 h, 2 µM [3]: 96.1% | clearance [4]: 5.7 mL/min/kg | fraction unbound [5]: 0.00117

CC(C)N1CN(C(c2ccccc2Cl)c2ccccc2Cl)n2ccc(=O)c(O)c2C1=O
IC50 [1]: 37 nM | EC50 (Influenza A virus [2]): 48.2 nM

Cc1ccccc1C(c1ccccc1)N1CN(C(C)C)C(=O)c2c(O)c(=O)ccn21 (centres undefined)
IC50 [1]: 142 nM | EC50 (Influenza A virus [2]): 73.4 nM

C[C@@H](N1CN([C@H]2c3ccccc3CSc3ccc(Cl)cc32)n2ccc(=O)c(O)c2C1=O)C(F)(F)F
IC50 [1]: 24.9 nM | EC50 (Influenza A virus [2]): 70.8 nM

Cc1ccc(C(c2ccc(C)cc2)N2CN(C(C)C)C(=O)c3c(O)c(=O)ccn32)cc1
IC50 [1]: 394 nM | EC50 (Influenza A virus [2]): 440 nM

COCC(C)N1CN(C2c3ccccc3CSc3ccccc32)n2ccc(=O)c(O)c2C1=O (centres undefined)
IC50 [1]: 57.9 nM | EC50 (Influenza A virus [2]): 20.7 nM | remaining at 0.5 h, 2 µM [3]: 58.6% | clearance [4]: 49.1 mL/min/kg | fraction unbound [5]: 0.106

Cc1cccc(C(c2ccccc2)N2CN(C(C)C)C(=O)c3c(O)c(=O)ccn32)c1 (centres undefined)
IC50 [1]: 276 nM | EC50 (Influenza A virus [2]): 219 nM

CC(C)N1CN(C(c2ccccc2)c2ccc(Cl)cc2)n2ccc(=O)c(O)c2C1=O (centres undefined)
IC50 [1]: 291 nM | EC50 (Influenza A virus [2]): 94 nM

C[C@@H](N1CN([C@H]2c3ccccc3CSc3ccc(F)cc32)n2ccc(=O)c(O)c2C1=O)C(F)(F)F
EC50 (Influenza A virus [2]): 8.16 nM | remaining at 0.5 h, 2 µM [3]: 103% | clearance [4]: 15.4 mL/min/kg | fraction unbound [5]: 0.00975

C[C@@H](N1CN([C@H]2c3ccccc3CSc3c(Cl)cccc32)n2ccc(=O)c(O)c2C1=O)C(F)(F)F
IC50 [1]: 23.2 nM | EC50 (Influenza A virus [2]): 13.5 nM | remaining at 0.5 h, 2 µM [3]: 92.3% | clearance [4]: 6.78 mL/min/kg | fraction unbound [5]: 0.00329

C[C@@H](N1CN([C@H]2c3ccccc3CSc3c(F)cccc32)n2ccc(=O)c(O)c2C1=O)C(F)(F)F
EC50 (Influenza A virus [2]): 3.41 nM | remaining at 0.5 h, 2 µM [3]: 95.6% | clearance [4]: 10.3 mL/min/kg | fraction unbound [5]: 0.00574

C[C@@H](N1CN([C@@H]2c3ccccc3SCc3cccc(F)c32)n2ccc(=O)c(O)c2C1=O)C(F)(F)F
IC50 [1]: 31.8 nM | EC50 (Influenza A virus [2]): 3.75 nM | remaining at 0.5 h, 2 µM [3]: 102% | clearance [4]: 18 mL/min/kg | fraction unbound [5]: 0.012

C[C@@H](N1CN([C@H]2c3ccccc3CSc3cccc(F)c32)n2ccc(=O)c(O)c2C1=O)C(F)(F)F
IC50 [1]: 37.1 nM | EC50 (Influenza A virus [2]): 15.1 nM | remaining at 0.5 h, 2 µM [3]: 97.4% | clearance [4]: 9.09 mL/min/kg | fraction unbound [5]: 0.0119

C[C@@H](N1CN([C@H]2c3cc(Cl)ccc3CSc3ccccc32)n2ccc(=O)c(O)c2C1=O)C(F)(F)F
EC50 (Influenza A virus [2]): 4.21 nM | remaining at 0.5 h, 2 µM [3]: 94.1% | clearance [4]: 12.4 mL/min/kg | fraction unbound [5]: 0.00514

CC(C)N1CN(C2c3ccccc3CSc3ccccc32)n2ccc(=O)c(O)c2C1=O (racemic)
EC50 (Influenza A virus [2]): 16.9 nM | remaining at 0.5 h, 2 µM [3]: 72.6% | clearance [4]: 32.7 mL/min/kg | fraction unbound [5]: 0.0768

CC(C)N1CN(C(c2ccccc2)c2cccc(Cl)c2)n2ccc(=O)c(O)c2C1=O (centres undefined)
IC50 [1]: 101 nM | EC50 (Influenza A virus [2]): 75.9 nM

C[C@@H](N1CN([C@H]2c3cc(F)ccc3CSc3ccccc32)n2ccc(=O)c(O)c2C1=O)C(F)(F)F
IC50 [1]: 44.3 nM | EC50 (Influenza A virus [2]): 4.68 nM | remaining at 0.5 h, 2 µM [3]: 98.9% | clearance [4]: 21.3 mL/min/kg | fraction unbound [5]: 0.0129

C[C@@H](N1CN([C@H]2c3ccccc3SCc3cccc(Cl)c32)n2ccc(=O)c(O)c2C1=O)C(F)(F)F
IC50 [1]: 9.95 nM | EC50 (Influenza A virus [2]): 3.52 nM | remaining at 0.5 h, 2 µM [3]: 93.3% | clearance [4]: 19.6 mL/min/kg | fraction unbound [5]: 0.0179

CC(C)N1CN(C2c3ccccc3CCc3ccccc32)n2ccc(=O)c(O)c2C1=O
IC50 [1]: 60.1 nM | EC50 (Influenza A virus [2]): 20.1 nM

CC(C)N1CN(C(c2cccc(C(F)(F)F)c2)c2cccc(C(F)(F)F)c2)n2ccc(=O)c(O)c2C1=O
IC50 [1]: 456 nM | EC50 (Influenza A virus [2]): 386 nM

CC(C)N1CN(C(c2ccccc2)c2ccccc2Cl)n2ccc(=O)c(O)c2C1=O (centres undefined)
IC50 [1]: 210 nM | EC50 (Influenza A virus [2]): 77.8 nM

O=C1c2c(O)c(=O)ccn2N(C2c3ccccc3CSc3ccccc32)CN1C(CF)CF (centres undefined)
IC50 [1]: 113 nM | EC50 (Influenza A virus [2]): 27.5 nM | remaining at 0.5 h, 2 µM [3]: 84.9% | clearance [4]: 33.5 mL/min/kg

C[C@@H](N1CN([C@@H]2c3ccccc3SCc3c(Cl)cccc32)n2ccc(=O)c(O)c2C1=O)C(F)(F)F
IC50 [1]: 30 nM | EC50 (Influenza A virus [2]): 3.04 nM | remaining at 0.5 h, 2 µM [3]: 102% | clearance [4]: 7.36 mL/min/kg | fraction unbound [5]: 0.00293

C[C@@H](N1CN([C@@H]2c3ccccc3SCc3c(F)cccc32)n2ccc(=O)c(O)c2C1=O)C(F)(F)F
IC50 [1]: 12.5 nM | EC50 (Influenza A virus [2]): 3.85 nM | remaining at 0.5 h, 2 µM [3]: 91.8% | clearance [4]: 8.37 mL/min/kg | fraction unbound [5]: 0.00978
